# The full list was thinned out, with hits kept by preference.
# Myeloid diff MLP: induction of myeloid progenitor differentiation, primary screen, cell-based, flow cytometry, MLPCN library. ER-HoxA9 myeloid progenitors, lysozyme-GFP differentiation. calls only at 10 µM. 360,000 compounds, 1% hits;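 active = normalized GFP-positive differentiation at or above the plate's own cutoff, the solvent-only control mean plus 3 SD; inconclusive = no clear call, values can overlap the other calls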;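 also: cells exposed to compound for four days before flow analysis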
# XiGFP reactiv: activators of inactive X chromosome reactivation, primary screen, imaging, XiGFP fibroblasts, GFP high-content imaging, set 2; activation, % at 7.58 µM; XiGFP mouse fibroblasts, % GFP-positive cells imaging, 3 d; cells co-treated with 5-aza-dC sensitizer; scaled so ellipticine positive control = 100%; 360,000 compounds, 0.055% hits;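 active = mean normalized replicate activation at least 10% and every replicate at or above 10%; inconclusive = only one of the two criteria met; inactive = mean below 10% and not all replicates reach 10%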;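 also: 0% = median of on-plate neutral control wells and 100% = ellipticine 6 µM median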
#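 Assay system – SV40-immortalized XiGFP fibroblast cells, line 68-5-11 · Buffer or medium – DMEM supplemented with 5-aza-dC as sensitizing agent · Dosing – one concentration, pinned · Benchmarks – positive control ellipticine, 6 µM final · Times – 3 days compound exposure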
# ABCB6 inh MLPCN: ABCB6 transporter inhibitors, primary screen, K562-ABCB6 cells, flow cytometry, MLPCN library | 360,000 compounds, 0.19% hits | ATP-binding cassette sub-family B member 6 (Homo sapiens), Q9NP58 | fluorescence ratio to DMSO, % at 10 µM | K562-ABCB6 porphyrin accumulation, 1 h; active compounds read low;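 active = fluorescence ratio to DMSO below 75%, the collection mean minus 3 SD; inconclusive = too few cells collected in the well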;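 also: signal is porphyrin accumulated inside mitochondria; 100% equals median channel fluorescence of DMSO control wells; lower ratio means ABCB6 inhibition with less porphyrin fluorescence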
# Starred values were filed as active, the others as inactive; i = inactive; ? = inconclusive; · = not tested or not shown; + = active, no number.
SMILES,Myeloid diff MLP,XiGFP reactiv,ABCB6 inh MLPCN
CCC(=O)N(C)C[C@@H]1Oc2ncc(C#CC(C)(C)O)cc2C(=O)N([C@@H](C)CO)C[C@H]1C,·,-1.1,·
C[C@@H]1CN([C@H](C)CO)C(=O)c2cc(C#CCN(C)C)cnc2O[C@@H]1CN(C)C(=O)c1cnccn1,·,-1.2,·
C[C@H](NC(=O)C[C@@H]1C=C[C@@H](NC(=O)Cc2ccccn2)[C@@H](CO)O1)c1ccccc1,·,0.0,·
Cc1sc2nc(CN3CCN(S(=O)(=O)c4cccc5nonc45)CC3)[nH]c(=O)c2c1C,i,·,24.0*
CO[C@@H]1CN(C)C(=O)c2ccc(NC(=O)Nc3cccc(F)c3)cc2OC[C@@H](C)N(C(=O)C2CC2)C[C@@H]1C,·,0.1,·
CCNC(=O)[C@@H]1[C@@H](CO)[C@@H]2Cn3c(ccc(-c4ccccc4)c3=O)[C@H]1N2Cc1cccnc1,·,0.5,·
COC(C[C@@H]1O[C@H]1[C@@H](O)COCc1ccccc1)OC,i,0.5,100.0
CN(C)C(=O)c1ccc(-c2ccc([C@H]3[C@H]4CN(C(=O)C5CCCCC5)CC(=O)N4[C@H]3CO)cc2)cc1,·,0.3,·
O=C(COC(=O)COc1ccccc1)Nc1ncc([N+](=O)[O-])s1,i,0.4,96.0
Cc1ccc(C2=NN(C(=O)CSc3nccn3C)C(c3ccco3)C2)cc1 (stereo not given),+,0.4,94.0
CN1CCN(C(=O)C[C@H]2CC[C@@H]3[C@H](COC[C@@H](O)CN3C(=O)C3CCCC3)O2)CC1,·,0.0,·
Cc1noc(C)c1S(=O)(=O)Nc1ccc2c(c1)C(=O)N([C@H](C)CO)C[C@@H](C)[C@@H](CN(C)C(=O)Nc1ccc3c(c1)OCO3)OCCCC[C@@H](C)O2,·,-1.1,·
CO[C@@H]1CN(C)C(=O)c2ccc(NC(=O)C3CC3)cc2OC[C@H](C)N(C(=O)CN2CCOCC2)C[C@H]1C,·,0.4,·
Nc1c(C(=O)O)sc2nc(-c3ccccc3)cc(-c3ccccc3)c12,i,0.2,112.0
Cc1cc(N2CCN(C(=O)c3ccco3)CC2)n2nc(-c3cccc(F)c3)cc2n1,+,·,97.0
C[C@@H]1CN([C@@H](C)CO)S(=O)(=O)c2ccc(C#CC3CC3)cc2O[C@H]1CN(C)Cc1ccccc1,·,0.2,·
O=C(NCCN1CCCCC1)c1cccc2c1C(=O)c1ccc(N3CCCC3)cc1S2(=O)=O,+,0.9,197.0
COCC#Cc1ccc2c(c1)O[C@@H](CN(C)C(=O)Nc1ccc(OC)cc1)[C@@H](C)CN([C@H](C)CO)S2(=O)=O,·,-0.7,·
O=C(/C(=C(\[O-])c1ccccc1)[n+]1ccc2ccccc2c1)c1ccccc1,+,0.0,129.0
CC(C)C#Cc1ccc([C@@H]2[C@H]3CN(C(=O)NC4CCCCC4)CC(=O)N3[C@H]2CO)cc1,·,0.1,·
Fc1ccc(-n2c(-c3ccco3)nc3nc4ccccc4nc32)cc1,+,·,111.0
CCOC(=O)C1CCN(C(=O)c2ccc(NS(=O)(=O)c3ccc(F)cc3C)cc2)CC1,i,25.5*,100.0
CCOC(=O)c1sc2nc3c(SCCC(=O)O)cc(C(=O)c4cc(OC)ccc4O)cn3c(=O)c2c1C,+,0.6,104.0
O=C(Nc1nccs1)[C@H]1[C@H](CO)[C@H]2Cn3c(ccc(-c4cccnc4)c3=O)[C@H]2N1CC1CCCC1,·,0.1,·
O=C(C[C@H]1C[C@H]2c3cc(NC(=O)C4CCC4)ccc3O[C@H]2[C@@H](CO)O1)NCC1CC1,·,0.1,·
SMILES,Myeloid diff MLP,XiGFP reactiv,ABCB6 inh MLPCN
C=CCn1c(SCC(=O)Nc2ccccc2C)nc2sc(C)c(C)c2c1=O,i,·,73.0*
Cc1ccc(NC(=O)c2nnn(CC(=O)Nc3ccccc3)c2N)cc1C,+,·,101.0
CC(C)(C)CNC(=O)c1cccc2c1C(=O)c1ccc(N3CCCC3)cc1S2(=O)=O,i,0.0,88.0
O=C(CN1CCOCC1)NCC[C@H]1CC[C@H](NS(=O)(=O)c2ccc(F)cc2)[C@H](CO)O1,·,0.1,·
CC1Cc2nc(SCC(=O)Nc3ccc4c(c3)OCCO4)n(C)c(=O)c2S1 (stereo not given),i,·,109.0
O=C1[C@H](Cc2ccc(C(F)(F)F)cc2)CCn2cc(nn2)COC[C@@H]2CCCCN2C(=O)[C@H](Cc2ccc(C(F)(F)F)cc2)CCn2cc(nn2)COC[C@@H]2CCCCN12,·,0.2,·
C[C@H]1CCCCO[C@H](CN(C)C(=O)c2ccccc2)[C@@H](C)CN([C@@H](C)CO)C(=O)c2cc(NC(=O)CCCN(C)C)ccc2O1,·,-0.1,·
Cc1cc(C)nc(NC(N)=S)n1,i,0.1,95.0
COc1ccc2c3c(n(C)c2c1)[C@@H](CO)N(C(=O)Nc1ccc(F)cc1)CC31CN(Cc2cccc(F)c2)C1,·,0.3,·
COc1ccc(CN(C)C[C@@H]2OCCCC[C@H](C)Oc3ccc(N(C)C)cc3C(=O)N([C@H](C)CO)C[C@@H]2C)cc1,·,0.3,·
COc1cc2c3nnc(-c4ccc(F)cc4)c-3cn(Cc3ccccc3)c2cc1OC,+,90.7*,547.0

# High-throughput results deposited in PubChem BioAssay by several laboratories.
